Converted amounts (≈) assume the structure as drawn. The source made the active and inactive calls. The calls are words filed in the database; no cut-off is given here.
Legend:
Pseudomonas aeruginosa [1] = test: Antimicrobial activity against Pseudomonas aeruginosa PAO1 after 3 hrs by bactericidal assay; type: functional; details: PAO1, 3 h
How it was run: (§1)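 Mid-log cultures grown in Iso-Sensitest broth, diluted to 1 × 10⁶–5 × 10⁶ CFU/ml in 10 mM potassium phosphate with 1% (vol/vol) Iso-Sensitest broth, pH 7.4. Peptides (monomer made by 10 mM DTT reduction overnight at room temperature, or dimer; oxidation state checked by MS) are incubated with 100 μl cells at 37°C for 3 h. Tenfold dilutions are plated and CFU counted next day. MBC is >99.99% killing, in duplicate on three occasions, taken as the mean. Mann-Whitney U test.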

Acinetobacter baumannii = test: Antimicrobial activity against Acinetobacter baumannii ATCC 19606 after 3 hrs by bactericidal assay; type: functional; details: ATCC 19606 = CIP 70.34 = JCM 6841, 3 h; how it was run: as §1
Burkholderia cenocepacia = test: Antimicrobial activity against Burkholderia cenocepacia J2315 after 3 hrs by bactericidal assay; type: functional; details: J2315, 3 h
Escherichia coli = test: Antimicrobial activity against Escherichia coli ATCC 25922 after 3 hrs by bactericidal assay; type: functional; details: ATCC 25922, 3 h; how it was run: as §1
Enterococcus faecalis = test: Antimicrobial activity against Enterococcus faecalis ATCC 700802 after 3 hrs by bactericidal assay; type: functional; details: ATCC 700802, 3 h; how it was run: as §1
Staphylococcus aureus [2] = test: Antimicrobial activity against Staphylococcus aureus ATCC 25923 after 3 hrs by bactericidal assay; type: functional; details: ATCC 25923, 3 h; how it was run: as §1
Staphylococcus aureus [3] = test: Antibacterial activity against methicillin-resistant Staphylococcus aureus J2918 after 3 hrs by bactericidal assay; type: functional; details: J2918, 3 h; how it was run: as §1
Pseudomonas aeruginosa [4] = test: Antimicrobial activity against Pseudomonas aeruginosa PAO1 after 3 hrs by bactericidal assay in presence of 200 mM NaCl; type: functional, organism-based
How it was run: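 Mid-log P. aeruginosa was grown in Iso-Sensitest broth and diluted in 10 mM potassium phosphate with 1% broth, pH 7.4, with sodium chloride added. Peptide dilutions were incubated with 1 × 10⁵ to 5 × 10⁵ CFU per 100 μl at 37°C for 3 h, then CFU were plated. MBC is >99.99% kill, the mean of duplicates from three independent runs.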

Pseudomonas aeruginosa [5] = test: Antimicrobial activity against Pseudomonas aeruginosa PAO1 after 3 hrs by bactericidal assay in presence of 10 mM NaCl; type: functional; details: PAO1, 3 h
How it was run: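 P. aeruginosa PAO1 at mid-log in Iso-Sensitest broth, diluted to 1 × 10⁶–5 × 10⁶ CFU/ml in 10 mM potassium phosphate/1% Iso-Sensitest broth, pH 7.4, with 10 mM NaCl added. Dimeric peptides are incubated with 100 μl cells at 37°C for 3 h, then plated as tenfold dilutions with CFU counted next day. MBC is >99.99% killing, from duplicates on three occasions. Mann-Whitney U test.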

Pseudomonas aeruginosa [6] = test: Antimicrobial activity against Pseudomonas aeruginosa PAO1 assessed as bacterial killing at 16.5 uM after 3 hrs by bactericidal assay; type: functional, organism-based
Staphylococcus aureus [7] = test: Stability of the compound in Staphylococcus aureus ATCC 25923 after 4 hrs by LC-MS analysis; type: ADME, organism-based
How it was run: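 Peptide is incubated with S. aureus ATCC 25923 for 4 h. Peptide integrity is then assessed by LC-MS as peak area relative to the sample before incubation.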

Pseudomonas aeruginosa [8] = test: Antimicrobial activity against Pseudomonas aeruginosa PAO1 at 20 uM; type: functional, organism-based
Staphylococcus aureus [9] = test: Antimicrobial activity against Staphylococcus aureus ATCC 25923 at 20 uM; type: functional, organism-based

Compound | MBC (Pseudomonas aeruginosa [1]) [µg/mL] | MBC (Acinetobacter baumannii) [µg/mL] | MBC (Burkholderia cenocepacia) [µg/mL] | MBC (Escherichia coli) [µg/mL] | MBC (Enterococcus faecalis) [µg/mL] | MBC (Staphylococcus aureus [2]) [µg/mL] | MBC (Staphylococcus aureus [3]) [µg/mL] | Activity (Pseudomonas aeruginosa [4]) | MBC (Pseudomonas aeruginosa [5]) [µM] | Activity (Pseudomonas aeruginosa [6]) | Stability (Staphylococcus aureus [7]) | Activity (Pseudomonas aeruginosa [8]) | Activity (Staphylococcus aureus [9])
CC[C@H](C)[C@H](NC(=O)[C@H](CCCNC(=N)N)NC(=O)[C@H](C)NC(=O)[C@H](Cc1ccccc1)NC(=O)[C@H](Cc1ccccc1)NC(=O)[C@H](CCCCN)NC(=O)[C@H](CCCNC(=N)N)NC(=O)[C@H](CC(C)C)NC(=O)[C@@H](NC(=O)[C@H](CCCCN)NC(=O)[C@@H]1CCCN1C(=O)[C@H](CC(C)C)NC(=O)[C@@H](N)Cc1ccccc1)[C@H](C)O)C(=O)N[C@@H](CCCNC(=N)N)C(=O)NCC(=O)NCC(=O)N[C@@H](CCCNC(=N)N)C(=O)N[C@@H](C)C(=O)N[C@@H](C)C(=O)N[C@H](C(=O)N[C@@H](CC(C)C)C(=O)N[C@@H](CC(N)=O)C(=O)N[C@@H](C)C(=O)O)C(C)C | > 48 | > 22 | > 20 | > 20 | > 20 | > 205 | > 40 |  |  |  |  |  | 
CC[C@H](C)[C@@H]1NC(=O)[C@H](CCC(N)=O)NC(=O)[C@H](CCC(=O)O)NC(=O)[C@H](CCC(=O)O)NC(=O)[C@H](CCCCN)NC(=O)CNC(=O)[C@H](CC(C)C)NC(=O)[C@@H]2CSSC[C@@H](C(=O)N[C@@H](CCCNC(=N)N)C(=O)N[C@@H](CCCCN)C(=O)N[C@@H](CCCCN)C(=O)N[C@@H](CCCCN)C(=O)O)NC(=O)[C@@H]3CSSC[C@H](NC(=O)[C@H](Cc4ccccc4)NC(=O)[C@H](Cc4ccccc4)NC(=O)[C@H](CCCCN)NC(=O)[C@H](CCCNC(=N)N)NC(=O)[C@H](CC(C)C)NC(=O)[C@@H](NC(=O)[C@H](CCCCN)NC(=O)[C@@H]4CCCN4C(=O)[C@H](CC(C)C)NC(=O)[C@@H](N)Cc4ccccc4)[C@H](C)O)C(=O)N[C@@H](CCCNC(=N)N)C(=O)N[C@@H]([C@@H](C)CC)C(=O)N[C@@H](CCCNC(=N)N)C(=O)NCC(=O)NCC(=O)N[C@@H](CCCNC(=N)N)C(=O)N[C@@H](CSSC[C@H](NC(=O)[C@H](CCCNC(=N)N)NC(=O)CNC1=O)C(=O)N[C@@H](CO)C(=O)N[C@@H](CC(N)=O)C(=O)N[C@@H](CO)C(=O)NCC(=O)N[C@@H](CCCNC(=N)N)C(=O)N[C@@H](CCCCN)C(=O)N3)C(=O)N[C@@H](C)C(=O)N[C@@H](C(C)C)C(=O)N[C@@H](CC(C)C)C(=O)N[C@@H](CC(N)=O)C(=O)N2 | 0.3 (≈ 0.0579 µM) | 0.3 (≈ 0.0579 µM) | 0.6 (≈ 0.116 µM) | > 205 | 1.2 (≈ 0.231 µM) | 1 (≈ 0.193 µM) | > 48 |  |  |  |  |  | 
CC(C)C[C@H](NC(=O)[C@@H](NC(=O)[C@H](CCCCN)NC(=O)[C@@H]1CCCN1C(=O)[C@H](CC(C)C)NC(=O)[C@@H](N)Cc1ccccc1)[C@H](C)O)C(=O)N[C@@H](CCCNC(=N)N)C(=O)N[C@@H](CCCCN)C(=O)N[C@@H](Cc1ccccc1)C(=O)N[C@@H](Cc1ccccc1)C(=O)O | 1.3 (≈ 1 µM) | 0.75 (≈ 0.578 µM) | > 48 | 3 (≈ 2.31 µM) | 1.2 (≈ 0.925 µM) | 1.2 (≈ 0.925 µM) | 2.4 (≈ 1.85 µM) | Active |  |  |  |  | 
CC[C@H](C)[C@H](NC(=O)[C@H](CCC(N)=O)NC(=O)[C@H](CCC(=O)O)NC(=O)[C@H](CCC(=O)O)NC(=O)[C@H](CCCCN)NC(=O)CNC(=O)[C@H](CC(C)C)NC(=O)[C@H](C)NC(=O)[C@H](CC(N)=O)NC(=O)[C@H](CC(C)C)NC(=O)[C@@H](NC(=O)[C@H](C)NC(=O)[C@H](C)NC(=O)[C@H](CCCNC(=N)N)NC(=O)CNC(=O)CNC(=O)[C@H](CCCNC(=N)N)NC(=O)[C@H](NC(=O)[C@H](CCCNC(=N)N)NC(=O)[C@H](C)NC(=O)[C@H](Cc1ccccc1)NC(=O)[C@H](Cc1ccccc1)NC(=O)[C@H](CCCCN)NC(=O)[C@H](CCCNC(=N)N)NC(=O)[C@@H](N)CC(C)C)[C@@H](C)CC)C(C)C)C(=O)NCC(=O)N[C@@H](CCCNC(=N)N)C(=O)N[C@@H](C)C(=O)N[C@@H](CO)C(=O)N[C@@H](CC(N)=O)C(=O)N[C@@H](CO)C(=O)NCC(=O)N[C@@H](CCCNC(=N)N)C(=O)N[C@@H](CCCCN)C(=O)N[C@@H](CS)C(=O)N[C@@H](C)C(=O)N[C@@H](CCCNC(=N)N)C(=O)N[C@@H](CCCCN)C(=O)N[C@@H](CCCCN)C(=O)N[C@@H](CCCCN)C(=O)O | 0.7 (≈ 0.158 µM) |  |  | 2.5 (≈ 0.563 µM) | 1.25 (≈ 0.281 µM) | 1.4 (≈ 0.315 µM) | 2.5 (≈ 0.563 µM) | Active |  |  |  |  | 
H-AAVLNA-OH | > 83.5 |  |  |  |  | > 83.5 |  |  |  |  |  |  | 
H-AAVLNALGKEEQIGRASNSGRKCARKKK-OH | > 16.5 | > 10 |  | > 10 | > 5 | > 16.5 | > 10 |  |  |  |  |  | 
H-FFARIRGGRAAVLNALGKEEQIGRASNSGRKCARKKK-OH | 1.1 | 2.9 |  | 10 | 1.9 | 1.5 | 2.2 |  | 10 |  |  |  | 
H-GGRAAVLNALGKEEQIGRASNSGRKCARKKK-OH | > 15.2 | > 10 |  | > 10 | > 5 | > 15.2 | > 10 |  |  | inactive | Stable |  | 
H-IRGGRAAVLNALGKEEQIGRAS-OH | 1.2 | 2.4 | > 205 | 38.6 | 4.8 | > 48 | > 22 |  |  |  |  |  | 
H-LGKEEQIGRASNSGRKCARKKK-OH | > 33 | > 48 | > 22 |  | 0.6 | 1.2 | > 205 |  |  |  |  |  | 
H-LRKFFARIRGGR-OH |  | 19 | 16.5 |  | > 22 | 12.1 | 7.1 | Active |  |  |  |  | 
H-RGGRAAVLNA-OH | 1.2 | > 205 | 38.6 | 9.6 | > 48 | > 22 | 1.2 |  |  |  |  |  | 
H-RIRGGRAAVLNA-OH |  |  |  |  |  |  |  |  |  |  |  | inactive | inactive
H-RIRGGRAAVLNALGKEEQIGRASNSGRKCARKKK-OH | 1.7 | 2.5 |  | > 10 | > 5 | 5.9 | > 10 |  |  |  |  |  | 

Source: ChEMBL document CHEMBL1255436, “Peptide fragments of a beta-defensin derivative with potent bactericidal activity” (Antimicrob Agents Chemother, 2010)
